Experiments:
Liver microsomes = test: Intrinsic clearance in human liver microsomes at 1 uM after 0.25 to 60 mins by LC-MS/MS analysis; format: ADME, Microsome
In short: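 Compound at 1 µM incubated at 37 °C with pooled human liver microsomes (0.5 mg/mL) in 0.1 M potassium phosphate pH 7.4 with an NADPH-regenerating system. Aliquots taken at 0.25, 5, 15, 30 and 60 min and quenched in acetonitrile. CLint calculated from T1/2, scaled by liver and microsomal protein factors.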

[1] = Dissociation constant, pKa of the compound; format: physicochemical
[2] = Distribution coefficient, log D of the compound at pH 7.4; format: physicochemical; conditions: octanol/water
[3] = Ratio of drug level in brain to plasma in Sprague-Dawley rat at 10 mg/kg, po after 1 hr; format: ADME, organism-based; parameters: dose 10 mg/kg, route oral; conditions: read-out: BPR
[4] = Drug level in Sprague-Dawley rat cerebrospinal fluid at 10 mg/kg, po after 1 hr; format: ADME, organism-based; parameters: dose 10 mg/kg, route oral; conditions: read-out: Drug uptake
Plasma = test: Free drug level in Sprague-Dawley rat plasma at 10 mg/kg, po after 1 hr; format: ADME, organism-based; parameters: dose 10 mg/kg, route oral; conditions: in vivo
[5] = Drug level in Sprague-Dawley rat brain at 10 mg/kg, po after 1 hr; format: ADME, organism-based; parameters: dose 10 mg/kg, route oral; conditions: read-out: Drug uptake
[6] = Apparent permeability of the compound at pH 7.4 by PAMPA method; format: ADME
In short: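 Passive membrane permeability estimated by PAMPA; apparent permeability (P_APP) reported in cm/s.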

[7] = Drug level in Sprague-Dawley rat plasma at 10 mg/kg, po after 1 hr; format: ADME, organism-based; parameters: dose 10 mg/kg, route oral

SMILES	CL (Liver microsomes) [L/min]	pKa [1]	further results
Cc1cc(-c2cccc(Cl)c2)ncc1C1CC(F)CN1C(=O)c1cnccn1 (stereo unspecified)	2.6	–	–
O=C(c1cccs1)N1CCCC1c1ccc(-c2cccc(Cl)c2)nc1 (stereo unspecified)	3	3.6	–
O=C(c1nccs1)N1CCCC1c1ccc(-c2cccc(Cl)c2)nc1 (stereo unspecified)	3.8	–	–
O=C(c1cncs1)N1CCCC1c1ccc(-c2cccc(Cl)c2)nc1 (stereo unspecified)	1.6	3.6	–
Cc1cc(C(=O)N2CCCC2c2ccc(-c3cccc(Cl)c3)nc2)no1 (stereo unspecified)	–	3.5	–
O=C(c1cnccn1)N1CCCC1c1ccc(-c2cccc(Cl)c2)nc1 (stereo unspecified)	3.3	3.4	–
Cc1cc(-c2cccc(Cl)c2)ncc1C1CCCN1C(=O)c1cncs1 (stereo unspecified)	35	4.2	–
Cc1cc(C(=O)N2CCCC2c2cnc(-c3cccc(Cl)c3)cc2C)no1 (stereo unspecified)	38	4.2	–
Cc1cc(-c2cccc(Cl)c2)ncc1C1CCCN1C(=O)c1cnccn1 (stereo unspecified)	3.3	4.1	–
Cc1cc(-c2cccc(Cl)c2)ncc1C1CCCN1C(=O)c1ccncn1 (stereo unspecified)	5.3	–	–
Cc1cc(-c2cccc(Cl)c2)ncc1C1CCCN1C(=O)C1CCC1 (stereo unspecified)	5.3	–	–
COc1cc(-c2cccc(Cl)c2)ncc1C1CCCN1C(=O)c1cncs1 (stereo unspecified)	1.7	5	–
O=C(C1CCC1)N1CCCC1c1cnc(-c2cccc(Cl)c2)cc1O (stereo unspecified)	–	2.8	–
Cc1cc(-c2cccc(Cl)c2)ncc1C1CC(O)CN1C(=O)c1nccs1 (stereo unspecified)	0.9	–	–
Cc1cc(-c2cccc(Cl)c2)ncc1C1CC(O)CN1C(=O)c1cnccn1 (stereo unspecified)	1.6	–	–
Cc1cc(-c2cccc(Cl)c2)ncc1C1CC(F)CN1C(=O)c1cncs1 (stereo unspecified)	7.1	–	–
Cc1cc(-c2cccc(Cl)c2)ncc1[C@H]1CCCN1C(=O)c1nccs1	–	–	logD [2]: 4.3; Kp at 1 h [3]: 0.8; concentration at 1 h [4]: 3 nM; Cp(f) (Plasma): 1 nM; concentration at 1 h [5]: 133 nM; Papp [6]: 15 ×10⁻⁶ cm/s; concentration at 1 h [7]: 162 nM
Cc1cc(-c2cccc(Cl)c2)ncc1C1CCCN1C(=O)c1nccs1 (racemic)	5.2	–	–

Source: ChEMBL document CHEMBL1806397, “6-Aryl-3-pyrrolidinylpyridines as mGlu5 receptor negative allosteric modulators” (Bioorg Med Chem Lett, 2011)
